Source: ChEMBL document CHEMBL1139336, “Discovery of alpha-amidosulfones as potent and selective agonists of CB2: synthesis, SAR, and pharmacokinetic properties” (Bioorg Med Chem Lett, 2009)

target: T1, Cannabinoid receptor 1 (Homo sapiens, UniProt P21554); assay: Agonist activity at human CB1 receptor; assay type: functional
T1 sequence (P21554 whole entry): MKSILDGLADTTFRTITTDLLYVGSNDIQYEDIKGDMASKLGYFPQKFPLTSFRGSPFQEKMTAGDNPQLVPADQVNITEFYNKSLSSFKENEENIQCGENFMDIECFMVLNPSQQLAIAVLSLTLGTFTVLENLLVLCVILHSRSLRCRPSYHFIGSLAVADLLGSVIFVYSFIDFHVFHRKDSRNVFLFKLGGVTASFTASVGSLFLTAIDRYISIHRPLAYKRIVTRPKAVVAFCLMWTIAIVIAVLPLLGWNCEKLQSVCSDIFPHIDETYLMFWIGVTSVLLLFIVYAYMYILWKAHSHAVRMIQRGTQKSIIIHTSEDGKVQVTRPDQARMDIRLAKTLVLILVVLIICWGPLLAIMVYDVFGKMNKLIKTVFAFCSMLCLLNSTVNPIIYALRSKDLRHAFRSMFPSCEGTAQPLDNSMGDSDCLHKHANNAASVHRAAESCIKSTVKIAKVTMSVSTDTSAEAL

Compound	EC50
CCn1c2ccccc2c2cc(NC(=O)CCc3nc(-c4ccccc4F)no3)ccc21	> 2000 nM
CCn1c2ccccc2c2cc(NC(=O)C3(S(=O)(=O)c4ccccc4)CC3)ccc21	390 nM

target: T2, Cannabinoid receptor 2 (Homo sapiens, UniProt P34972); assay: Agonist activity at human CB2 receptor; assay type: functional
T2 sequence (P34972 whole entry): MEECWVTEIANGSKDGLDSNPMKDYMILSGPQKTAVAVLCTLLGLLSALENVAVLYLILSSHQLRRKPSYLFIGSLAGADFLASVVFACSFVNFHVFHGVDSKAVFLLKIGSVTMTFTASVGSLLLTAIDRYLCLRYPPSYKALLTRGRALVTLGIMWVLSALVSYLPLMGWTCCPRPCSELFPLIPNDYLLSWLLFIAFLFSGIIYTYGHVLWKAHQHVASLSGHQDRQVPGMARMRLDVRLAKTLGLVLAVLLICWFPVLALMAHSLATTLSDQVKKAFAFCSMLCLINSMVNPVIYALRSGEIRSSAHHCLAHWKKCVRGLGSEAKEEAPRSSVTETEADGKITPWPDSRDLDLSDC

Compound	EC50
CCn1c2ccccc2c2cc(NC(=O)C3(S(=O)(=O)c4ccccc4)CC3)ccc21	8 nM

target: T2, Cannabinoid receptor 2; assay: Agonist activity at human CB2 receptor expressed in SF9 cells assessed as inhibition of CP-55940-stimulated GTP binding relative to control
Procedure, shortened: (§1)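 Sf9 insect-cell membranes co-expressing hCB1 or hCB2 with Gαi3 (Bmax 1.7 pmol/ml). Compound added in 50 mM Hepes/0.1% BSA to buffer with 10 mM MgCl2, 150 mM NaCl, GDP, 10 nM GTP-Europium and 0.0005% saponin. Final DMSO was 1%. Incubated 45 min at room temperature, then filtered, washed and read by fluorescence at 615 nm. 3 µM CP55940 set 100% efficacy. Logistic fit, n = 2–20.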

Compound	Emax
COc1ccc(S(=O)(=O)C(C)(C)C(=O)Nc2cnc3ccccc3c2)c(Cl)c1	91%
Cc1ccccc1-c1nnc(NC(=O)C(C)(C)S(=O)(=O)c2ccc(Cl)cc2)s1	81%
Cc1cnc(NC(=O)C(C)(C)S(=O)(=O)c2ccc(Cl)cc2)s1	4%
CC(C)(C(=O)Nc1ccc(Cl)cc1OC(F)(F)F)S(=O)(=O)c1ccc(Cl)cc1	44%
CC(C)(C(=O)NCc1ccccc1)S(=O)(=O)c1ccc(Cl)cc1	0%
CC(C)(C(=O)NCc1ccc(F)c(Cl)c1)S(=O)(=O)c1ccc(Cl)cc1	76%
CC1(c2nnc(NC(=O)C(C)(C)S(=O)(=O)c3ccc(Cl)cc3)s2)CCOC1 (stereo not given)	99%
Cc1cc(NC(=O)C(C)(C)S(=O)(=O)c2ccc(Cl)cc2)no1	19%
CC(C)(C(=O)Nc1cnc2ccccc2c1)S(=O)(=O)c1ccc(F)cc1Cl	108%
CC(C)(C(=O)Nc1ccc(Cl)c(Br)c1)S(=O)(=O)c1ccc(Cl)cc1	77%
CC(C)(C(=O)Nc1ccc(Cl)cc1C#N)S(=O)(=O)c1ccc(Cl)cc1	14%

target: T2, Cannabinoid receptor 2; assay: Agonist activity at human CB2 receptor expressed in SF9 cells assessed as inhibition of CP-55940-stimulated GTP binding
Procedure, shortened: (§2)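 Sf9 membranes co-expressing hCB1 or hCB2 with Gαi3 (Bmax 1.7 pmol/ml). Europium-GTP (10 nM) binding in 50 mM Hepes, 0.1% BSA, 10 mM MgCl2, 150 mM NaCl, GDP, 0.0005% saponin, 1% DMSO. Compound tested from 0.01 nM upward. Incubated 45 min at room temperature, then filtered and washed; fluorescence read at 615 nm. 3 micromolar CP55940 defines 100% efficacy.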

Compound	EC50
COc1ccc(S(=O)(=O)C(C)(C)C(=O)Nc2cnc3ccccc3c2)c(Cl)c1	148 nM
Cc1ccccc1-c1nnc(NC(=O)C(C)(C)S(=O)(=O)c2ccc(Cl)cc2)s1	189 nM
Cc1cnc(NC(=O)C(C)(C)S(=O)(=O)c2ccc(Cl)cc2)s1	> 10000 nM
CC(C)(C(=O)Nc1ccc(Cl)cc1OC(F)(F)F)S(=O)(=O)c1ccc(Cl)cc1	1620 nM
CC(C)(C(=O)NCc1ccccc1)S(=O)(=O)c1ccc(Cl)cc1	> 10000 nM
CC(C)(C(=O)NCc1ccc(F)c(Cl)c1)S(=O)(=O)c1ccc(Cl)cc1	1300 nM
CC1(c2nnc(NC(=O)C(C)(C)S(=O)(=O)c3ccc(Cl)cc3)s2)CCOC1 (stereo not given)	216 nM
Cc1cc(NC(=O)C(C)(C)S(=O)(=O)c2ccc(Cl)cc2)no1	3860 nM
CC(C)(C(=O)Nc1cnc2ccccc2c1)S(=O)(=O)c1ccc(F)cc1Cl	104 nM
CC(C)(C(=O)Nc1ccc(Cl)c(Br)c1)S(=O)(=O)c1ccc(Cl)cc1	86 nM
CC(C)(C(=O)Nc1ccc(Cl)cc1C#N)S(=O)(=O)c1ccc(Cl)cc1	> 10000 nM

target: T1, Cannabinoid receptor 1; assay: Agonist activity at human CB1 receptor relative to control; assay type: functional

Compound	Emax
CCn1c2ccccc2c2cc(NC(=O)CCc3nc(-c4ccccc4F)no3)ccc21	2%
CCn1c2ccccc2c2cc(NC(=O)C3(S(=O)(=O)c4ccccc4)CC3)ccc21	40%

target: T1, Cannabinoid receptor 1; assay: Agonist activity at human CB1 receptor expressed in SF9 cells assessed as inhibition of CP-55940-stimulated GTP binding; procedure, shortened: as §2

Compound	EC50
COc1ccc(S(=O)(=O)C(C)(C)C(=O)Nc2cnc3ccccc3c2)c(Cl)c1	> 10000 nM
Cc1ccccc1-c1nnc(NC(=O)C(C)(C)S(=O)(=O)c2ccc(Cl)cc2)s1	1650 nM
Cc1cnc(NC(=O)C(C)(C)S(=O)(=O)c2ccc(Cl)cc2)s1	> 10000 nM
CC(C)(C(=O)Nc1ccc(Cl)cc1OC(F)(F)F)S(=O)(=O)c1ccc(Cl)cc1	> 10000 nM
CC(C)(C(=O)NCc1ccccc1)S(=O)(=O)c1ccc(Cl)cc1	> 10000 nM
CC(C)(C(=O)NCc1ccc(F)c(Cl)c1)S(=O)(=O)c1ccc(Cl)cc1	> 10000 nM
CC1(c2nnc(NC(=O)C(C)(C)S(=O)(=O)c3ccc(Cl)cc3)s2)CCOC1 (stereo not given)	> 10000 nM
Cc1cc(NC(=O)C(C)(C)S(=O)(=O)c2ccc(Cl)cc2)no1	> 10000 nM
CC(C)(C(=O)Nc1cnc2ccccc2c1)S(=O)(=O)c1ccc(F)cc1Cl	> 10000 nM
CC(C)(C(=O)Nc1ccc(Cl)c(Br)c1)S(=O)(=O)c1ccc(Cl)cc1	> 10000 nM
CC(C)(C(=O)Nc1ccc(Cl)cc1C#N)S(=O)(=O)c1ccc(Cl)cc1	> 10000 nM

target: T2, Cannabinoid receptor 2; assay: Agonist activity at human CB2 receptor relative to control; assay type: functional

Compound	Emax
CCn1c2ccccc2c2cc(NC(=O)C3(S(=O)(=O)c4ccccc4)CC3)ccc21	95%

target: T1, Cannabinoid receptor 1; assay: Agonist activity at human CB1 receptor expressed in SF9 cells assessed as inhibition of CP-55940-stimulated GTP binding relative to control; procedure, shortened: as §1

Compound	Emax
COc1ccc(S(=O)(=O)C(C)(C)C(=O)Nc2cnc3ccccc3c2)c(Cl)c1	12%
Cc1ccccc1-c1nnc(NC(=O)C(C)(C)S(=O)(=O)c2ccc(Cl)cc2)s1	48%
Cc1cnc(NC(=O)C(C)(C)S(=O)(=O)c2ccc(Cl)cc2)s1	7%
CC(C)(C(=O)Nc1ccc(Cl)cc1OC(F)(F)F)S(=O)(=O)c1ccc(Cl)cc1	2%
CC(C)(C(=O)NCc1ccccc1)S(=O)(=O)c1ccc(Cl)cc1	7%
CC(C)(C(=O)NCc1ccc(F)c(Cl)c1)S(=O)(=O)c1ccc(Cl)cc1	2%
CC1(c2nnc(NC(=O)C(C)(C)S(=O)(=O)c3ccc(Cl)cc3)s2)CCOC1 (stereo not given)	10%
Cc1cc(NC(=O)C(C)(C)S(=O)(=O)c2ccc(Cl)cc2)no1	1%
CC(C)(C(=O)Nc1cnc2ccccc2c1)S(=O)(=O)c1ccc(F)cc1Cl	7%
CC(C)(C(=O)Nc1ccc(Cl)c(Br)c1)S(=O)(=O)c1ccc(Cl)cc1	7%
CC(C)(C(=O)Nc1ccc(Cl)cc1C#N)S(=O)(=O)c1ccc(Cl)cc1	0%
